12 molecules from ChEMBL document CHEMBL1914454, “Novel N-linked aminopiperidine inhibitors of bacterial topoisomerase type II: broad-spectrum antibacterial agents with reduced hERG activity” (J Med Chem, 2011) can be followed below.

One data set deals with Pseudomonas aeruginosa. Briefly: Antibacterial activity against Pseudomonas aeruginosa PAO1 after 18 to 24 hrs by broth microdilution method. Format: functional. Put shortly:
(§1)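 Broth microdilution following CLSI guidelines in Mueller Hinton broth. Compounds in DMSO, diluted to 2% DMSO final, 11 doubling dilutions from 64 to 0.06 μg/mL. Incubated at 35 °C for 18−24 h; growth read by absorbance at 620 nm.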

Data set [1] in a line: Octanol-phosphate buffer partition coefficient, log D of the compound at pH 7.4 by LC/MS/UV analysis.
In the next data set the test system is Escherichia coli. Briefly: Antibacterial activity against Escherichia coli W3110 after 18 to 24 hrs by broth microdilution method. The class given is functional. The note with it: K-12 substr. W3110. The procedure, abridged:
as §1

The test system of a further data set is Streptococcus pneumoniae. Nature of the data set: Antibacterial activity against penicillin-susceptible Streptococcus pneumoniae D39 after 18 to 24 hrs by broth microdilution method. The class given is functional. Put shortly: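 CLSI broth microdilution in 2.2% (w/v) Mueller Hinton broth with 0.65% (v/v) lysed horse blood. Compounds diluted from DMSO to 2% DMSO final, 11 doubling dilutions from 64 to 0.06 μg/mL. Incubated at 35 °C for 18−24 h; read at 620 nm.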
(In general: Dilution methods test growth across graded concentrations, often in twofold steps.)

Data set [2] can be described thus: Fraction unbound in human plasma at 10 uM after 16 hrs by equilibrium dialysis. (In equilibrium dialysis free small molecules cross a membrane that holds back macromolecules.)
Data set [3] can be described thus: Inhibition of Escherichia coli ATPase activity of topoisomerase 4 ParC/ParE subunit assessed as reduction in inorganic phosphate production after 24 hrs by ammonium molybdate/malachite-green based assay. The procedure, abridged:
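Each reaction contained 0.5 nM each of E. coli ParC and ParE, 0.16 mM ATP and 0.005 mg/mL sheared salmon sperm DNA in 20 mM Tris pH 8.0 with 50 mM ammonium acetate, 8.0 mM MgCl₂, 0.5 mM EDTA, 5 mM DTT, 2.5% glycerol and 0.005% Brij-35. Compound dilution series; 24 h at room temperature. Quenched with malachite green; absorbance read at 650 nm. IC50 is the mean of three replicate experiments.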

The next data set has as its system Staphylococcus aureus. Nature of the data set: Antibacterial activity against methicillin-susceptible Staphylococcus aureus after 18 to 24 hrs by broth microdilution method. Format: functional. Put shortly: as §1
In data set [4] the target is Voltage-gated inwardly rectifying potassium channel KCNH2 (Homo sapiens, UniProt Q12809). Nature of the data set: Inhibition of human ERG by ionworks HT assay. In general terms: Patch clamp records ionic current or voltage across a cell membrane.

Values after ≈ are worked out from the molar mass of the structure shown.

Voltage-gated inwardly rectifying potassium channel KCNH2, sequence (Q12809 whole entry): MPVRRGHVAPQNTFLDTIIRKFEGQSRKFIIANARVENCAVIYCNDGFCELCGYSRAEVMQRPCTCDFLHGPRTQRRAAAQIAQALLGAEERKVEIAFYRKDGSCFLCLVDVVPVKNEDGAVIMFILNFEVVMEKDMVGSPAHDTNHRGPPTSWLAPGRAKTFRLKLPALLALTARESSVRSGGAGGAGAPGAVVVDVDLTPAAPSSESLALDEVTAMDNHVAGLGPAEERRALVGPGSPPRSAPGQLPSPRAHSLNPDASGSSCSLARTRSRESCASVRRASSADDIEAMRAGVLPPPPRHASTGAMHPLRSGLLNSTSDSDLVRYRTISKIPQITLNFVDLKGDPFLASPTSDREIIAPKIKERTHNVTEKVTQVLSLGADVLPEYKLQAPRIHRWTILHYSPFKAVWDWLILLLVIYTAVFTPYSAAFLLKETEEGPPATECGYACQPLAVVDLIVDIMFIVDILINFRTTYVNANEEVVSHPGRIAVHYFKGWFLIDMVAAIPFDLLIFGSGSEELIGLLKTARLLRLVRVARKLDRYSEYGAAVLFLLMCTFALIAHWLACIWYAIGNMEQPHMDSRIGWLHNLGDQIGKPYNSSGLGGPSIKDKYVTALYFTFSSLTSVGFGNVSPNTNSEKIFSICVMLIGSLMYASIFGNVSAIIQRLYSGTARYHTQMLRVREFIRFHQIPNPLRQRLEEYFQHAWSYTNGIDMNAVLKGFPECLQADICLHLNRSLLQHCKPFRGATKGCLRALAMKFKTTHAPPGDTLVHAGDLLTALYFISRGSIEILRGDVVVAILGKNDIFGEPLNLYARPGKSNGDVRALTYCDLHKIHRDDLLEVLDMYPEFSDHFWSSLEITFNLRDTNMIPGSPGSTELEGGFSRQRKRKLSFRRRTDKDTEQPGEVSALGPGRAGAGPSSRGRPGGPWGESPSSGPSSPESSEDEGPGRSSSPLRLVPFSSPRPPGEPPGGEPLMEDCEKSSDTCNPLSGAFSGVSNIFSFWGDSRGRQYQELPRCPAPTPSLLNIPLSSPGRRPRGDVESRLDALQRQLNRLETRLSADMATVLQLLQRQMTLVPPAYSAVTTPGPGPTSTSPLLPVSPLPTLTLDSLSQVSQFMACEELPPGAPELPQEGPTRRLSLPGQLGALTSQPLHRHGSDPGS

Regarding `COc1ccc2ncc(F)c(CCN3CCC(NCc4ccc5c(n4)NC(=O)CO5)CC3)c2n1`, the MIC (in general, the lowest concentration found to suppress growth) with Pseudomonas aeruginosa came out at 1 µg/mL (≈ 2.14 µM); against Escherichia coli, 0.06 µg/mL (≈ 0.129 µM); with Streptococcus pneumoniae it was 0.03 µg/mL (≈ 0.0643 µM); against Staphylococcus aureus, 0.02 µg/mL (≈ 0.0429 µM). Besides, the pH-dependent lipophilicity (logD) – broadly, the decadic logarithm of the distribution of all forms, ionised or not, between an organic phase and buffer at a given pH – in data set [1] (octanol/phosphate buffer) stood at 1.78. In data set [2], the free fraction (fraction unbound) (as a rule, the share of the substance not bound to proteins or other matrix) at 16 h, 10 µM was determined as 0.06. For the same molecule, the IC50 (usually the point on the concentration scale where inhibition reaches its midpoint) in data set [3] came out at 0.6 nM.

Consider `O=C1COc2ccccc2N1CCN1CCC(NCc2cc3c(cn2)OCCO3)CC1`, for which the MIC is over 8 µg/mL in the data set with Pseudomonas aeruginosa, 8 µg/mL (≈ 18.8 µM) against Escherichia coli, 4 µg/mL (≈ 9.42 µM) against Streptococcus pneumoniae and 2 µg/mL (≈ 4.71 µM) in the data set on Staphylococcus aureus. In data set [1] (octanol/phosphate buffer), this molecule had a logD of 1.04. In addition, in data set [2], the fraction unbound at 16 h, 10 µM is 0.26. The IC50 in data set [3] was 100 nM.

In the case of `COc1ccc2ncc(=O)n(CCN3CCC(NCc4cc5c(cn4)OCCO5)CC3)c2n1`, the MIC with Pseudomonas aeruginosa was determined as 4 µg/mL (≈ 8.84 µM); in the data set on Escherichia coli, 0.25 µg/mL (≈ 0.552 µM); with Streptococcus pneumoniae, 0.03 µg/mL (≈ 0.0663 µM); against Staphylococcus aureus it was 0.02 µg/mL (≈ 0.0442 µM). In data set [1] (octanol/phosphate buffer), this molecule displayed a pH-dependent lipophilicity (logD) of 0.83. The fraction unbound at 16 h, 10 µM in data set [2] was 0.47. In addition, the IC50 in data set [3] was 1.5 nM.

Regarding `COc1ccc2c(C)cc(=O)n(CCN3CCC(NCc4cc5c(cn4)OCCO5)CC3)c2c1`, the MIC is over 8 µg/mL in the data set on Pseudomonas aeruginosa, 0.5 µg/mL (≈ 1.08 µM) in the data set with Escherichia coli, 0.03 µg/mL (≈ 0.0646 µM) in the data set with Streptococcus pneumoniae and 0.02 µg/mL (≈ 0.0431 µM) in the data set on Staphylococcus aureus. The log distribution coefficient (logD) in data set [1] (octanol/phosphate buffer) worked out at 1.72. This molecule also yielded a half-inhibitory concentration (IC50) in data set [4] of 23000 nM.

Consider `COc1ccc2c(c1)N(CCN1CCC(NCc3cc4c(cn3)OCCO4)CC1)C(=O)CO2`, for which the MIC is over 8 µg/mL against Pseudomonas aeruginosa, 1 µg/mL (≈ 2.2 µM) in the data set with Escherichia coli, 0.25 µg/mL (≈ 0.55 µM) with Streptococcus pneumoniae and 0.13 µg/mL (≈ 0.286 µM) in the data set with Staphylococcus aureus. In addition, the logD in data set [1] (octanol/phosphate buffer) was determined as 1.24. In data set [4], the IC50 was found to be 13000 nM. The same molecule showed a fraction unbound at 16 h, 10 µM in data set [2] of 0.18.

In the case of `COc1ccc2c(C)nc(=O)n(CCN3CCC(NCc4cc5c(cn4)OCCO5)CC3)c2c1`, the MIC with Pseudomonas aeruginosa was over 8 µg/mL; in the data set on Escherichia coli it was over 8 µg/mL; against Streptococcus pneumoniae, 1 µg/mL (≈ 2.15 µM); in the data set on Staphylococcus aureus it was 2 µg/mL (≈ 4.3 µM). In addition, in data set [1] (octanol/water), the logD is 0.29. The IC50 in data set [4] is over 33000 nM; in data set [3] it was 82 nM.

As for `COc1ccc2c(c1)N(CCN1CCC(NCc3ccc4c(n3)NC(=O)CO4)CC1)C(=O)CO2`, the MIC in the data set with Pseudomonas aeruginosa came out at 4 µg/mL (≈ 8.56 µM); with Escherichia coli, 0.25 µg/mL (≈ 0.535 µM); in the data set with Streptococcus pneumoniae, 0.5 µg/mL (≈ 1.07 µM); in the data set with Staphylococcus aureus, 0.13 µg/mL (≈ 0.278 µM). The molecule also showed a logD in data set [1] (octanol/phosphate buffer) of 0.87. Besides, the fraction unbound at 16 h, 10 µM in data set [2] came to 0.11. In data set [3], the IC50 is 5 nM.

Turning to `COc1cc2c(ccc(=O)n2CCN2CCC(NCc3cc4c(cn3)OCCO4)CC2)cn1`, the minimal inhibitory concentration (MIC) in the data set with Pseudomonas aeruginosa was over 8 µg/mL; against Escherichia coli, 8 µg/mL (≈ 17.7 µM); in the data set with Streptococcus pneumoniae it was 1 µg/mL (≈ 2.21 µM); in the data set with Staphylococcus aureus, 1 µg/mL (≈ 2.21 µM). In addition, the pH-dependent lipophilicity (logD) in data set [1] (octanol/phosphate buffer) was found to be 0.68. In data set [2], this molecule gave a fraction unbound at 16 h, 10 µM of 0.17. Moreover, the IC50 in data set [3] came out at 28 nM.

Consider `O=C1COc2ccc(CNC3CCN(CCN4C(=O)COc5ccc(F)cc54)CC3)nc2N1`, for which the MIC was determined as 3 µg/mL (≈ 6.59 µM) in the data set with Pseudomonas aeruginosa, 0.25 µg/mL (≈ 0.549 µM) with Escherichia coli, 0.5 µg/mL (≈ 1.1 µM) in the data set with Streptococcus pneumoniae and 0.25 µg/mL (≈ 0.549 µM) in the data set on Staphylococcus aureus. In addition, in data set [1] (octanol/phosphate buffer), the logD is 0.9. In addition, in data set [2], the fraction unbound at 16 h, 10 µM amounted to 0.17.

With `COc1ccc2ncc(F)c(CCN3CCC(NCc4cc5c(cn4)OCCO5)CC3)c2n1`, the MIC with Pseudomonas aeruginosa was 4 µg/mL (≈ 8.82 µM); with Escherichia coli it was 0.13 µg/mL (≈ 0.287 µM); against Streptococcus pneumoniae it was under 0.07 µg/mL; against Staphylococcus aureus, under 0.01 µg/mL. Further, in data set [1] (octanol/phosphate buffer), the logD was 1.46. Also, the fraction unbound at 16 h, 10 µM in data set [2] was 0.17. In data set [3], the IC50 was determined as 1.3 nM.

For `COc1ccc2c(c1)N(CCN1CCC(NCc3cc4c(cn3)OCCO4)CC1)C(=O)CS2`, the MIC was over 8 µg/mL in the data set on Pseudomonas aeruginosa, over 8 µg/mL in the data set on Escherichia coli, over 8 µg/mL against Streptococcus pneumoniae and 8 µg/mL (≈ 17 µM) against Staphylococcus aureus. In data set [2], this molecule had a fraction unbound at 16 h, 10 µM of 0.09.

As to `COc1ccc2nnc(=O)n(CCN3CCC(NCc4ccc5c(n4)NC(=O)CO5)CC3)c2c1`, the MIC in the data set on Pseudomonas aeruginosa is 8 µg/mL (≈ 17.2 µM); with Escherichia coli it was 2 µg/mL (≈ 4.3 µM); with Streptococcus pneumoniae, 8 µg/mL (≈ 17.2 µM); in the data set on Staphylococcus aureus, over 8 µg/mL. Moreover, the half-maximal inhibitory concentration (IC50) in data set [3] is 26 nM.
